Results published in ChEMBL document CHEMBL3576820, “Discovery of benzimidazole oxazolidinediones as novel and selective nonsteroidal mineralocorticoid receptor antagonists” (ACS Med Chem Lett, 2015).
pIC50: −log10 of the molar value. Calls of active or inactive are those of the source. The rule behind the calls is not given here.

Tests used:
[1] = species on record: Homo sapiens; assay: Selectivity ratio of IC50 for human estrogen receptor beta to IC50 for human mineralocorticoid receptor
[2] = biological target: T1, Progesterone receptor (Homo sapiens) (UniProt P06401); assay: Agonist activity at human progesterone receptor beta by cell-based assay
T1 sequence (whole entry): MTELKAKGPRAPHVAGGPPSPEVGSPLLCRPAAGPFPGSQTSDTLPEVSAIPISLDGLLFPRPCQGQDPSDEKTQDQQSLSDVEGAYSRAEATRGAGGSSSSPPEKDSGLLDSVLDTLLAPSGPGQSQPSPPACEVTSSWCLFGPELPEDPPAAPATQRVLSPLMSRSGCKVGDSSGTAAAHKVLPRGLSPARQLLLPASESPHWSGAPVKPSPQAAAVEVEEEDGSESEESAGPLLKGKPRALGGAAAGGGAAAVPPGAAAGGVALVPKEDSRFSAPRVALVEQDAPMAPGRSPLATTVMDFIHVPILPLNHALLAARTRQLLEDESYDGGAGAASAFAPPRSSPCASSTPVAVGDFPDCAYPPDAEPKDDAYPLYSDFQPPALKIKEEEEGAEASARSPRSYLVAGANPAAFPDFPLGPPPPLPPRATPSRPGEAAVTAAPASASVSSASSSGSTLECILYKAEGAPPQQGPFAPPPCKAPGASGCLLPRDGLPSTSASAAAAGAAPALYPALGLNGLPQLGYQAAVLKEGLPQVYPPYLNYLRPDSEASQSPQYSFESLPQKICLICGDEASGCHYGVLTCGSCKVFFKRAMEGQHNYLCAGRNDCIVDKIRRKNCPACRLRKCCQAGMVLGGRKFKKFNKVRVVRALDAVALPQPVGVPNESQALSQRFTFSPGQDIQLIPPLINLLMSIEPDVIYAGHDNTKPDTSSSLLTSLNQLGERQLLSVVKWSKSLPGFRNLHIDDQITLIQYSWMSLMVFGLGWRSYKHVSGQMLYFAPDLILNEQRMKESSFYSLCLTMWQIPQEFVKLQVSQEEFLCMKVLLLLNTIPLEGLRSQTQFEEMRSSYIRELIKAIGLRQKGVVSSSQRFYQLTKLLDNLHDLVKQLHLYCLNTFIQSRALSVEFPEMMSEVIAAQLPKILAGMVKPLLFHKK

[3] = test system: Rattus norvegicus; assay: Dose normalized AUC in Wistar han rat at 2 mg/kg, po; format: ADME, organism-based; conditions: in vivo
Procedure, shortened: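 Wistar Han rats. IV dose 1 mg/kg in DMSO/PEG200/water (10:60:30), n=2. Oral dose 2 mg/kg in imwitor/tween (1:1) by gavage, n=3. Values are averages. Derived: F%, plasma clearance, Vdss, terminal half-life and oral AUC normalized to dose.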

[4] = species on record: Homo sapiens; assay: Selectivity ratio of IC50 for human androgen receptor to IC50 for human mineralocorticoid receptor
[5] = species on record: Homo sapiens; assay: Selectivity ratio of IC50 for human progesterone receptor beta to IC50 for human mineralocorticoid receptor
[6] = species on record: Homo sapiens; assay: Selectivity ratio of IC50 for human estrogen receptor alpha to IC50 for human mineralocorticoid receptor
[7] = biological target: Estrogen receptor beta (Homo sapiens, UniProt Q92731); assay: Antagonist activity at human estrogen receptor beta assessed as inhibition of agonist-induced protein interaction with steroid receptor co-activator peptide by cell-based reporter gene assay
[8] = species on record: Homo sapiens; assay: Selectivity ratio of IC50 for human glucocorticoid receptor to IC50 for human mineralocorticoid receptor
[9] = biological target: T2, Androgen receptor (Homo sapiens, UniProt P10275); assay: Antagonist activity at human androgen receptor expressed in CHOK1 cells assessed as inhibition of D(-)-norgestrel-induced protein interaction with steroid receptor co-activator peptide after 24 hrs by beta-galactosidase reporter gene assay; format: cell-based, CHO-K1
T2 sequence (P10275 whole entry): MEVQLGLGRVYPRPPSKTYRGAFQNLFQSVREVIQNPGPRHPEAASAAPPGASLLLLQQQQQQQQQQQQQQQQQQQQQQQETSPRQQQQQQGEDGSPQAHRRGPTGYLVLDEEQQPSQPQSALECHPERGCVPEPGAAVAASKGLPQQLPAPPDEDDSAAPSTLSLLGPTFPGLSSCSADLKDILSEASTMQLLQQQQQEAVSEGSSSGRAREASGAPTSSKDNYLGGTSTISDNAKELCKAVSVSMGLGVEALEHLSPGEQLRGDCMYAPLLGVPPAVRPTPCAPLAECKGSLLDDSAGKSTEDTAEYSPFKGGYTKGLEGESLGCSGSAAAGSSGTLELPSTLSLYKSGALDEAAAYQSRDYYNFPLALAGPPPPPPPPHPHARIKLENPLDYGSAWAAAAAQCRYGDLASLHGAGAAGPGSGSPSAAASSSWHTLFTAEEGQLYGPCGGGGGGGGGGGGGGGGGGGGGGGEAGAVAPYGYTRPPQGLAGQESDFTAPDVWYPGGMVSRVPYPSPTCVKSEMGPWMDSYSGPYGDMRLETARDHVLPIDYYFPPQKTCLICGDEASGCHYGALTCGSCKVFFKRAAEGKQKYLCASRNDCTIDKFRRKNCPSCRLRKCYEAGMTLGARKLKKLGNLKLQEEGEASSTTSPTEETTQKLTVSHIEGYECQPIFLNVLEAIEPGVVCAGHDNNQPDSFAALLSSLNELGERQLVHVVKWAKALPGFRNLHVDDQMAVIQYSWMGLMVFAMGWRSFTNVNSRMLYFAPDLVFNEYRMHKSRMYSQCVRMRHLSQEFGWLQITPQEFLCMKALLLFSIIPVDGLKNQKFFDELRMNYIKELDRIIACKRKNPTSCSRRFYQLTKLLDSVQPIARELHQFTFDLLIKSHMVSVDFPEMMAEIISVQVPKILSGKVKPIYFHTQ

[10] = Plasma protein binding in human; format: ADME, cell-free; conditions: read-out: PPB
[11] = test system: Rattus norvegicus; assay: Natriuretic activity in po dosed WKY rat measured over 6 hrs; format: functional, organism-based
[12] = Plasma protein binding in rat; format: ADME, cell-free; conditions: read-out: PPB

Sequence of Estrogen receptor beta (Q92731 whole entry): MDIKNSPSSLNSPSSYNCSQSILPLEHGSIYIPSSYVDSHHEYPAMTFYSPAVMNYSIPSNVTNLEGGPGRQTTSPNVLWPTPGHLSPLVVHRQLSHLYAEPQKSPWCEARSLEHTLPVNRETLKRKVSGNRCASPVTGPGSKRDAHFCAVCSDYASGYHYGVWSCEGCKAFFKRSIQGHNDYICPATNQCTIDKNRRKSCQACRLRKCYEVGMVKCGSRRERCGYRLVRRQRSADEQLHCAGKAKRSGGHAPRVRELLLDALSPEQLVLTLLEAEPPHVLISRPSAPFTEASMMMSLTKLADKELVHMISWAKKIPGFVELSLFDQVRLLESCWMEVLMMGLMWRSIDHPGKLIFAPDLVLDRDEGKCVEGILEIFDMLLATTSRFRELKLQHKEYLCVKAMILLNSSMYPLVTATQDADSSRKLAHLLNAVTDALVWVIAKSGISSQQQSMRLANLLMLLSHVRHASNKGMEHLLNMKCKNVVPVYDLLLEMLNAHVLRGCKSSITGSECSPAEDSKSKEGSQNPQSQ

Compound: Cc1nocc1-c1ccc2[nH]c([C@@]3(Cc4ccccc4)OC(=O)N([C@H](C)c4ccc(F)cc4)C3=O)nc2c1
- Ratio IC50 [1]: > 40
- Activity [2]: inactive
- AUC/dose [3]: 0.79 µM·kg·h/mg
- Ratio IC50 [4]: 90
- Ratio IC50 [5]: > 40
- Ratio IC50 [6]: > 40
- pIC50 [7]: 5.52
- Ratio IC50 [8]: > 40
- pIC50 [9]: 5.47

Compound: C[C@H](c1ccc(F)cc1)N1C(=O)O[C@](Cc2ccccc2)(c2nc3c(NS(C)(=O)=O)cccc3[nH]2)C1=O
- Activity [2]: inactive
- AUC/dose [3]: 0.085 µM·kg·h/mg
- pIC50 [7]: 5.14
- pIC50 [9]: 4.96

Compound: C[C@H](c1ccc(F)cc1)N1C(=O)O[C@](Cc2ccccc2)(c2nc3cc(-c4cccnc4)ccc3[nH]2)C1=O
- fraction unbound [10]: < 0.01
- Ratio IC50 [1]: > 40
- Activity [2]: inactive
- AUC/dose [3]: 0.046 µM·kg·h/mg
- Ratio IC50 [4]: 110
- Ratio IC50 [5]: > 40
- Activity [11]: Active
- Ratio IC50 [6]: > 40
- pIC50 [7]: 5.57
- Ratio IC50 [8]: > 40
- fraction unbound [12]: < 0.01
- pIC50 [9]: 5.43

Compound: C[C@H](c1ccc(F)cc1)N1C(=O)O[C@](Cc2ccccc2)(c2nc3cc(Cl)ccc3[nH]2)C1=O
- fraction unbound [10]: < 0.01
- Activity [2]: inactive
- AUC/dose [3]: 0.11 µM·kg·h/mg
- Activity [11]: Active
- pIC50 [7]: 5.62
- fraction unbound [12]: < 0.01
- pIC50 [9]: 5.51

Compound: C[C@H](c1ccc(F)cc1)N1C(=O)O[C@](Cc2ccccc2)(c2nc3cc(C(F)(F)F)ccc3[nH]2)C1=O
- fraction unbound [10]: < 0.01
- Activity [2]: inactive
- AUC/dose [3]: 0.33 µM·kg·h/mg
- pIC50 [7]: 5.57
- fraction unbound [12]: < 0.01
- pIC50 [9]: 5.52

Compound: C[C@H](c1ccc(F)cc1)N1C(=O)O[C@](Cc2ccccc2)(c2nc3cc(NS(C)(=O)=O)ccc3[nH]2)C1=O
- Activity [2]: inactive
- AUC/dose [3]: 0.067 µM·kg·h/mg
- Activity [11]: Active
- pIC50 [7]: 4.92
- pIC50 [9]: 4.89

Compound: C[C@H](c1ccc(F)cc1)N1C(=O)O[C@](Cc2ccccc2)(c2nc3cc(-c4cc[nH]n4)ccc3[nH]2)C1=O
- Activity [2]: inactive
- AUC/dose [3]: 0.49 µM·kg·h/mg
- pIC50 [7]: 5.59
- pIC50 [9]: 5.51

Compound: C[C@H](c1ccc(F)cc1)N1C(=O)O[C@](Cc2ccccc2)(c2nc3cc(N4CCOCC4)ccc3[nH]2)C1=O
- Ratio IC50 [1]: > 40
- Activity [2]: inactive
- AUC/dose [3]: 0.07 µM·kg·h/mg
- Ratio IC50 [4]: > 40
- Ratio IC50 [5]: > 40
- Activity [11]: Dose-dependent effect
- Ratio IC50 [6]: > 40
- pIC50 [7]: 5.28
- Ratio IC50 [8]: > 40
- pIC50 [9]: 5.11
